Assays:
A-427 = test: Antitumor activity against human A-427 cells harboring […]/LKB1 CDKN2A CTNNB1 T41A SMARCA4 mutant xenografted in mouse assessed as tumor growth inhibition at 5 mg/kg, po; assay type: functional; details: A-427, read-out: TGI
[1] = Antitumor activity against human A375.X1 cells xenografted in mouse assessed as reduction in ERK phosphorylation at 10 mg/kg, po administered for 3 days and measured at 2 to 24 hrs by Western blot analysis; assay type: functional; parameters: scale not given: the % may be the effect or the level left; details: time 74-96 hrs
In short: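 A375.X1 xenograft mice were dosed orally at 1, 3, 5 or 10 mg/kg once daily for 3 days. Tumors were collected 2, 8 and 24 h after the last dose, pulverized frozen and resolved by 4–12% SDS-PAGE. p-ERK1/2 and t-ERK1/2 were measured by Western blot and quantified by band intensity, relative to vehicle-treated mice (0 h).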

Compound: O=C(c1ccc(F)c(F)c1Nc1ccc(I)cc1F)N1CC(O)([C@@H]2CCCCN2)C1 [COBIMETINIB]
- inhibition in vivo at 5 mg/kg (A-427): -137%
- Activity [1]: 75%

From ChEMBL document CHEMBL5678805, “Intermittent administration of MEK inhibitor GDC-0973 plus PI3K inhibitor GDC-0941 triggers robust apoptosis and tumor growth inhibition” (Cancer Res, 2012)
